# Test results: ChEMBL document CHEMBL1649165, “Activity profile in vitro of micafungin against Spanish clinical isolates of common and emerging species of yeasts and molds” (2009)
# What was measured:
# Type in all cases: functional
# Candida albicans = assay: Antimicrobial activity against Candida albicans by broth microdilution method
# Summary of the method: (§1)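 Clinical isolates from human patients, tested by broth microdilution using the AFST-EUCAST reference procedure for fermentative yeasts. The MIC was read per that reference method.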
# Pichia norvegensis = assay: Antimicrobial activity against Candida norvegensis by broth microdilution method; summary of the method: as §1
# Candida metapsilosis = assay: Antimicrobial activity against Candida metapsilosis by broth microdilution method; conditions: Lodderomyces metapsilosis; summary of the method: as §1
# Yarrowia lipolytica = assay: Antimicrobial activity against Yarrowia lipolytica by broth microdilution method
# Nakaseomyces glabratus = assay: Antimicrobial activity against Candida glabrata by broth microdilution method; summary of the method: as §1
# Saccharomyces cerevisiae = assay: Antimicrobial activity against Saccharomyces cerevisiae by broth microdilution method
# Papiliotrema laurentii = assay: Antimicrobial activity against Cryptococcus laurentii by broth microdilution method
# Summary of the method: (§2)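 Clinical isolates of nonfermentative yeasts, tested by broth microdilution following EUCAST recommendations. The only change from that method was a minor modification to improve growth.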
# [1] = tested on: Meyerozyma guilliermondii; assay: Antimicrobial activity against Candida guilliermondii by broth microdilution method; summary of the method: as §1
# Ustilago = assay: Antimicrobial activity against Ustilago spp by broth microdilution method
# Wickerhamomyces anomalus = assay: Antimicrobial activity against Candida pelliculosa by broth microdilution method; conditions: Hansenula anomala; summary of the method: as §1
# Trichosporon inkin = assay: Antimicrobial activity against Trichosporon inkin by broth microdilution method
# Summary of the method: (§3)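 Nonfermentative yeast clinical isolates (Rhodotorula, Trichosporon) tested by broth microdilution. The EUCAST yeast recommendations were followed strictly, with one minor modification to improve growth. MIC was read as the endpoint.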
# Trichosporon asahii = assay: Antimicrobial activity against Trichosporon asahii by broth microdilution method; summary of the method: as §3
# Clavispora lusitaniae = assay: Antimicrobial activity against Candida lusitaniae by broth microdilution method; summary of the method: as §1
# Trichosporon dermatis = assay: Antimicrobial activity against Trichosporon dermatis by broth microdilution method; conditions: Cutaneotrichosporon dermatis; summary of the method: as §3
# Magnusiomyces capitatus = assay: Antimicrobial activity against Dipodascus capitatus by broth microdilution method
# Naganishia albida = assay: Antimicrobial activity against Cryptococcus albidus by broth microdilution method; summary of the method: as §2
# [2] = tested on: Kazachstania pintolopesii; assay: Antimicrobial activity against Candida pintolopesii by broth microdilution method; conditions: Arxiozyma pintolopesii; summary of the method: as §1
# Candida orthopsilosis = assay: Antimicrobial activity against Candida orthopsilosis by broth microdilution method; conditions: Lodderomyces orthopsilosis; summary of the method: as §1
# Diutina rugosa = assay: Antimicrobial activity against Candida rugosa by broth microdilution method; summary of the method: as §1
# Pichia kudriavzevii = assay: Antimicrobial activity against Candida krusei by broth microdilution method; summary of the method: as §1
# [Candida] zeylanoides = Antimicrobial activity against Candida zeylanoides by broth microdilution method; conditions: Dujonia zeylanoides; summary of the method: as §1
# Trichosporon = assay: Antimicrobial activity against Trichosporon spp. by broth microdilution method; summary of the method: as §3
# Torulaspora delbrueckii = assay: Antimicrobial activity against Candida coliculosa by broth microdilution method; summary of the method: as §1
# [Candida] inconspicua = Antimicrobial activity against Candida inconspicua by broth microdilution method; conditions: Pichia inconspicua; summary of the method: as §1
# Candida tropicalis = assay: Antimicrobial activity against Candida tropicalis by broth microdilution method; summary of the method: as §1
# Rhodotorula glutinis = assay: Antimicrobial activity against Rhodotorula glutinis by broth microdilution method; summary of the method: as §3
# Kluyveromyces marxianus = assay: Antimicrobial activity against Candida kefyr by broth microdilution method; summary of the method: as §1
# Trichosporon jirovecii = assay: Antimicrobial activity against Trichosporon jirovecii by broth microdilution method; conditions: Cutaneotrichosporon jirovecii; summary of the method: as §3
# Rhodotorula mucilaginosa = assay: Antimicrobial activity against Rhodotorula mucilaginosa by broth microdilution method; summary of the method: as §3
# Geotrichum candidum = assay: Antimicrobial activity against Galactomyces geotrichum by broth microdilution method
# Candida parapsilosis = assay: Antimicrobial activity against Candida parapsilosis by broth microdilution method; conditions: Lodderomyces parapsilosis; summary of the method: as §1
# Debaryomyces hansenii = assay: Antimicrobial activity against Candida famata by broth microdilution method; summary of the method: as §1
# Trichosporon ovoides = assay: Antimicrobial activity against Trichosporon ovoides by broth microdilution method; summary of the method: as §3
# [3] = tested on: Cryptococcus deneoformans; assay: Antimicrobial activity against Cryptococcus neoformans var. neoformans by broth microdilution method; summary of the method: as §2
# [Candida] intermedia = Antimicrobial activity against Candida intermedia by broth microdilution method; conditions: Sungouiella intermedia; summary of the method: as §1
# Trichosporon domesticum = assay: Antimicrobial activity against Trichosporon mycotoxinivorans by broth microdilution method; conditions: Apiotrichum domesticum
# Summary of the method: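 Spanish human clinical isolates were tested as nonfermentative yeasts by broth microdilution. The method strictly followed the EUCAST recommendations, with a minor modification to improve growth, and the read-out was the MIC.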
compound,measurement,setting,value
Nc1nc(=O)[nH]cc1F [FLUCYTOSINE],MIC50,Candida albicans,0.12 µg/mL
same,MIC90,Candida albicans,0.5 µg/mL
same,MIC50,Pichia norvegensis,0.25 µg/mL
same,MIC90,Pichia norvegensis,16 µg/mL
same,MIC50,Candida metapsilosis,0.25 µg/mL
same,MIC90,Candida metapsilosis,16 µg/mL
same,MIC50,Yarrowia lipolytica,> 64 µg/mL
same,MIC90,Yarrowia lipolytica,> 64 µg/mL
same,MIC50,Nakaseomyces glabratus,0.12 µg/mL
same,MIC90,Nakaseomyces glabratus,0.25 µg/mL
same,MIC50,Saccharomyces cerevisiae,0.12 µg/mL
same,MIC90,Saccharomyces cerevisiae,0.5 µg/mL
same,MIC50,Papiliotrema laurentii,16 µg/mL
same,MIC90,Papiliotrema laurentii,> 64 µg/mL
same,MIC50,[1],0.12 µg/mL
same,MIC90,[1],0.25 µg/mL
same,MIC50,Ustilago,16 µg/mL
same,MIC90,Ustilago,> 64 µg/mL
same,MIC50,Wickerhamomyces anomalus,0.25 µg/mL
same,MIC90,Wickerhamomyces anomalus,16 µg/mL
same,MIC50,Trichosporon inkin,64 µg/mL
same,MIC90,Trichosporon inkin,> 64 µg/mL
same,MIC50,Trichosporon asahii,32 µg/mL
same,MIC90,Trichosporon asahii,> 64 µg/mL
same,MIC50,Clavispora lusitaniae,0.12 µg/mL
same,MIC90,Clavispora lusitaniae,16 µg/mL
same,MIC50,Trichosporon dermatis,16 µg/mL
same,MIC90,Trichosporon dermatis,> 64 µg/mL
same,MIC50,Magnusiomyces capitatus,0.12 µg/mL
same,MIC90,Magnusiomyces capitatus,1 µg/mL
same,MIC50,Naganishia albida,16 µg/mL
same,MIC90,Naganishia albida,> 64 µg/mL
same,MIC50,[2],0.25 µg/mL
same,MIC90,[2],16 µg/mL
same,MIC50,Candida orthopsilosis,0.25 µg/mL
same,MIC90,Candida orthopsilosis,16 µg/mL
same,MIC50,Diutina rugosa,0.25 µg/mL
same,MIC90,Diutina rugosa,16 µg/mL
same,MIC50,Pichia kudriavzevii,4 µg/mL
same,MIC90,Pichia kudriavzevii,8 µg/mL
same,MIC50,[Candida] zeylanoides,0.25 µg/mL
same,MIC90,[Candida] zeylanoides,16 µg/mL
same,MIC50,Trichosporon,16 µg/mL
same,MIC90,Trichosporon,> 64 µg/mL
same,MIC50,Torulaspora delbrueckii,0.25 µg/mL
same,MIC90,Torulaspora delbrueckii,16 µg/mL
same,MIC50,[Candida] inconspicua,0.25 µg/mL
same,MIC90,[Candida] inconspicua,16 µg/mL
same,MIC50,Candida tropicalis,0.12 µg/mL
same,MIC90,Candida tropicalis,0.25 µg/mL
same,MIC50,Rhodotorula glutinis,16 µg/mL
same,MIC90,Rhodotorula glutinis,> 64 µg/mL
same,MIC50,Kluyveromyces marxianus,0.5 µg/mL
same,MIC90,Kluyveromyces marxianus,4 µg/mL
same,MIC50,Trichosporon jirovecii,16 µg/mL
same,MIC90,Trichosporon jirovecii,> 64 µg/mL
same,MIC50,Rhodotorula mucilaginosa,0.25 µg/mL
same,MIC90,Rhodotorula mucilaginosa,1 µg/mL
same,MIC50,Geotrichum candidum,0.12 µg/mL
same,MIC90,Geotrichum candidum,0.25 µg/mL
same,MIC50,Candida parapsilosis,0.12 µg/mL
same,MIC90,Candida parapsilosis,0.25 µg/mL
same,MIC50,Debaryomyces hansenii,0.25 µg/mL
same,MIC90,Debaryomyces hansenii,16 µg/mL
same,MIC50,Trichosporon ovoides,16 µg/mL
same,MIC90,Trichosporon ovoides,> 64 µg/mL
same,MIC50,[3],16 µg/mL
same,MIC90,[3],32 µg/mL
same,MIC50,[Candida] intermedia,0.25 µg/mL
same,MIC90,[Candida] intermedia,16 µg/mL
same,MIC50,Trichosporon domesticum,16 µg/mL
same,MIC90,Trichosporon domesticum,> 64 µg/mL
OC(Cn1cncn1)(Cn1cncn1)c1ccc(F)cc1F [FLUCONAZOLE],MIC50,Candida albicans,0.12 µg/mL
same,MIC90,Candida albicans,0.25 µg/mL
same,MIC50,Pichia norvegensis,8 µg/mL
same,MIC90,Pichia norvegensis,> 64 µg/mL
same,MIC50,Candida metapsilosis,8 µg/mL
same,MIC90,Candida metapsilosis,> 64 µg/mL
same,MIC50,Yarrowia lipolytica,8 µg/mL
same,MIC90,Yarrowia lipolytica,> 64 µg/mL
same,MIC50,Nakaseomyces glabratus,4 µg/mL
same,MIC90,Nakaseomyces glabratus,32 µg/mL
same,MIC50,Saccharomyces cerevisiae,4 µg/mL
same,MIC90,Saccharomyces cerevisiae,> 64 µg/mL
same,MIC50,Papiliotrema laurentii,16 µg/mL
same,MIC90,Papiliotrema laurentii,> 64 µg/mL
same,MIC50,[1],4 µg/mL
same,MIC90,[1],> 64 µg/mL
same,MIC50,Ustilago,16 µg/mL
same,MIC90,Ustilago,> 64 µg/mL
same,MIC50,Wickerhamomyces anomalus,8 µg/mL
same,MIC90,Wickerhamomyces anomalus,> 64 µg/mL
same,MIC50,Trichosporon inkin,4 µg/mL
same,MIC90,Trichosporon inkin,4 µg/mL
same,MIC50,Trichosporon asahii,16 µg/mL
same,MIC90,Trichosporon asahii,> 64 µg/mL
same,MIC50,Clavispora lusitaniae,0.25 µg/mL
same,MIC90,Clavispora lusitaniae,1 µg/mL
same,MIC50,Trichosporon dermatis,16 µg/mL
same,MIC90,Trichosporon dermatis,> 64 µg/mL
same,MIC50,Magnusiomyces capitatus,16 µg/mL
same,MIC90,Magnusiomyces capitatus,32 µg/mL
same,MIC50,Naganishia albida,16 µg/mL
same,MIC90,Naganishia albida,> 64 µg/mL
same,MIC50,[2],8 µg/mL
same,MIC90,[2],> 64 µg/mL
same,MIC50,Candida orthopsilosis,8 µg/mL
same,MIC90,Candida orthopsilosis,> 64 µg/mL
same,MIC50,Diutina rugosa,8 µg/mL
same,MIC90,Diutina rugosa,> 64 µg/mL
same,MIC50,Pichia kudriavzevii,32 µg/mL
same,MIC90,Pichia kudriavzevii,> 64 µg/mL
same,MIC50,[Candida] zeylanoides,8 µg/mL
same,MIC90,[Candida] zeylanoides,> 64 µg/mL
same,MIC50,Trichosporon,16 µg/mL
same,MIC90,Trichosporon,> 64 µg/mL
same,MIC50,Torulaspora delbrueckii,8 µg/mL
same,MIC90,Torulaspora delbrueckii,> 64 µg/mL
same,MIC50,[Candida] inconspicua,8 µg/mL
same,MIC90,[Candida] inconspicua,> 64 µg/mL
same,MIC50,Candida tropicalis,0.25 µg/mL
same,MIC90,Candida tropicalis,2 µg/mL
same,MIC50,Rhodotorula glutinis,16 µg/mL
same,MIC90,Rhodotorula glutinis,> 64 µg/mL
same,MIC50,Kluyveromyces marxianus,0.25 µg/mL
same,MIC90,Kluyveromyces marxianus,0.5 µg/mL
same,MIC50,Trichosporon jirovecii,16 µg/mL
same,MIC90,Trichosporon jirovecii,> 64 µg/mL
same,MIC50,Rhodotorula mucilaginosa,> 64 µg/mL
same,MIC90,Rhodotorula mucilaginosa,> 64 µg/mL
same,MIC50,Geotrichum candidum,64 µg/mL
same,MIC90,Geotrichum candidum,> 64 µg/mL
same,MIC50,Candida parapsilosis,0.5 µg/mL
same,MIC90,Candida parapsilosis,1 µg/mL
same,MIC50,Debaryomyces hansenii,8 µg/mL
same,MIC90,Debaryomyces hansenii,> 64 µg/mL
same,MIC50,Trichosporon ovoides,16 µg/mL
same,MIC90,Trichosporon ovoides,> 64 µg/mL
same,MIC50,[3],16 µg/mL
same,MIC90,[3],> 64 µg/mL
same,MIC50,[Candida] intermedia,8 µg/mL
same,MIC90,[Candida] intermedia,> 64 µg/mL
same,MIC50,Trichosporon domesticum,16 µg/mL
same,MIC90,Trichosporon domesticum,> 64 µg/mL
